Laboratory results from the array DNA melting data of Ke et al. (doi:10.1101/2024.01.08.574731).

Experiments:
[1] = melting temperature; fluorescence melt of hairpins on a sequencing array, two-state fit, raised by 9.35 °C to match UV melts; conditions: sodium 0.088 M
Summary of the method: (§1)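 To match UV melts, fitted temperatures were raised by 9.35 °C. These fits were bootstrapped two-state models that gave melting temperature and folding enthalpy, combined by inverse variance over four replicates. The input was normalised Cy3 fluorescence of library hairpins with annealed Cy3 and quencher oligos on a sequenced MiSeq flow cell, imaged in 50 mM Na-HEPES pH 8.0, 25 mM NaCl in 2.5 °C steps up to 60 °C.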

[2] = folding enthalpy; higher = less favourable; fluorescence melt of hairpins on a sequencing array, two-state fit; conditions: sodium 0.088 M
Summary of the method: as §1

GGACCACGAAAGTGATCC (((.(((....))).)))
Tm [1]: 51.5 °C
folding enthalpy [2]: -29.1 kcal/mol

GGACCAGAAATGGTCC ((((((....))))))
Tm [1]: 63.7 °C
folding enthalpy [2]: -43.7 kcal/mol

GGACCCCGAAAGGGTCC (((.(((....))))))
Tm [1]: 68 °C
folding enthalpy [2]: -30.2 kcal/mol

GGACCCGAAAGGGAGTCC ((((((....)))..)))
Tm [1]: 49.9 °C
folding enthalpy [2]: -20.9 kcal/mol

GGACCCGAAAGGGATTCC ((((((....)))..)))
Tm [1]: 37.5 °C
folding enthalpy [2]: -12.2 kcal/mol

GGACCCGAAAGGGCCTCC ((((((....)))..)))
Tm [1]: 57.5 °C
folding enthalpy [2]: -14.7 kcal/mol

GGACCCGAAAGGGTCTCC ((((((....)))..)))
Tm [1]: 58.9 °C
folding enthalpy [2]: -7.17 kcal/mol

GGACCCGGAAACGGGCCC ((.((((....)))).))
Tm [1]: 59.6 °C
folding enthalpy [2]: -19.2 kcal/mol

GGACCCGGAAACGGGTTC (.(((((....))))).)
Tm [1]: 59.4 °C
folding enthalpy [2]: -25.6 kcal/mol

GGACCTCGAAAGAGATCC (((.(((....))).)))
Tm [1]: 46.7 °C
folding enthalpy [2]: -30.6 kcal/mol

GGACCTCGAAAGAGCTCC (((.(((....))).)))
Tm [1]: 37 °C
folding enthalpy [2]: -25.5 kcal/mol

GGACGCCCGAAAGGGTCC (((..(((....))))))
Tm [1]: 43.2 °C
folding enthalpy [2]: -16.2 kcal/mol

GGACGCCGAAAGGCATCC (((.(((....))).)))
Tm [1]: 52.6 °C
folding enthalpy [2]: -22.6 kcal/mol

GGACGCGAAAGCGATCC ((((((....))).)))
Tm [1]: 57.4 °C
folding enthalpy [2]: -16.7 kcal/mol

GGACGCGAAAGCGTATCC ((((((....)))..)))
Tm [1]: 37.4 °C
folding enthalpy [2]: -9.56 kcal/mol

GGACGCGAAAGCGTCTCC ((((((....)))..)))
Tm [1]: 62.5 °C
folding enthalpy [2]: -6.35 kcal/mol

GGACGCGAAAGCGTTCC ((((((....))).)))
Tm [1]: 61.8 °C
folding enthalpy [2]: -14.1 kcal/mol

GGACGCGGAAACGCGTTC (.(((((....))))).)
Tm [1]: 62.2 °C
folding enthalpy [2]: -16.6 kcal/mol

GGACGGCGAAAGCCTTCC (((.(((....))).)))
Tm [1]: 52.5 °C
folding enthalpy [2]: -22.6 kcal/mol

GGACGGGGAAACCCACCC ((..(((....)))..))
Tm [1]: 26.1 °C
folding enthalpy [2]: -10.4 kcal/mol

GGACGTGGAAACACACCC ((..(((....)))..))
Tm [1]: 25 °C
folding enthalpy [2]: -7.91 kcal/mol

GGACGTGGAAACACGTTC (.(((((....))))).)
Tm [1]: 53.7 °C
folding enthalpy [2]: -23 kcal/mol

GGACTACGAAAGTAATCC (((.(((....))).)))
Tm [1]: 38.7 °C
folding enthalpy [2]: -33.4 kcal/mol

GGACTACGAAAGTATCC (((.(((....))))))
Tm [1]: 36.8 °C
folding enthalpy [2]: -21.5 kcal/mol

GGACTAGCGAAAGCTTCC (((..(((....))))))
Tm [1]: 27.5 °C
folding enthalpy [2]: -10.7 kcal/mol

GGACTCGAAAGAGATCC ((((((....))).)))
Tm [1]: 44.7 °C
folding enthalpy [2]: -22.1 kcal/mol

GGACTCGAAAGAGGTTCC ((((((....)))..)))
Tm [1]: 33.8 °C
folding enthalpy [2]: -17.6 kcal/mol

GGACTCGAAAGAGTCTCC ((((((....)))..)))
Tm [1]: 53.3 °C
folding enthalpy [2]: -10.4 kcal/mol

GGACTGGGAAACCAGTCC (((((((....)))))))
Tm [1]: 68.5 °C
folding enthalpy [2]: -35.3 kcal/mol

GGACTGGGAAACTAGTCC (((((.(....).)))))
Tm [1]: 50.2 °C
folding enthalpy [2]: -32.1 kcal/mol

GGAGAAACGAAAGTTTCC (((..(((....))))))
Tm [1]: 37.7 °C
folding enthalpy [2]: -14.1 kcal/mol

GGAGAAGGAAACCTCTCC (((((.(....).)))))
Tm [1]: 37.7 °C
folding enthalpy [2]: -28.6 kcal/mol

GGAGACCGAAAGGTTTCC (((.(((....))).)))
Tm [1]: 55.5 °C
folding enthalpy [2]: -41.5 kcal/mol

GGAGACGAAAGTCCCTCC ((((((....)))..)))
Tm [1]: 49.8 °C
folding enthalpy [2]: -16.3 kcal/mol

GGAGACGAAAGTCTTCC ((((((....))).)))
Tm [1]: 50.9 °C
folding enthalpy [2]: -18 kcal/mol

GGAGACTCGAAAGAGTCC (((..(((....))))))
Tm [1]: 45.4 °C
folding enthalpy [2]: -10 kcal/mol

GGAGAGCCGAAAGGCTCC (((..(((....))))))
Tm [1]: 43.3 °C
folding enthalpy [2]: -6.93 kcal/mol

GGAGAGCGAAAGCTGTCC (((.(((....))).)))
Tm [1]: 58.2 °C
folding enthalpy [2]: -32.8 kcal/mol

GGAGAGGCGAAAGCCTCC (((..(((....))))))
Tm [1]: 49.5 °C
folding enthalpy [2]: -7.4 kcal/mol

GGAGAGGGAAACCTTTCC (((.(((....))).)))
Tm [1]: 38.2 °C
folding enthalpy [2]: -27.3 kcal/mol

GGAGAGTCGAAAGACTCC (((..(((....))))))
Tm [1]: 46.6 °C
folding enthalpy [2]: -10.9 kcal/mol

GGAGATGCGAAAGCATCC (((..(((....))))))
Tm [1]: 46.6 °C
folding enthalpy [2]: -8.76 kcal/mol

GGAGATGGAAACACCTCC ((((.((....)).))))
Tm [1]: 39.7 °C
folding enthalpy [2]: -29.7 kcal/mol

GGAGATGGAAACATCCCC ((.((((....)))).))
Tm [1]: 41.3 °C
folding enthalpy [2]: -26.6 kcal/mol

GGAGATGGAAACATTTCC (((.(((....))).)))
Tm [1]: 39.2 °C
folding enthalpy [2]: -32.9 kcal/mol

GGAGATGGAAACGTTTCC (((.(.(....).).)))
Tm [1]: 32.9 °C
folding enthalpy [2]: -16.5 kcal/mol

GGAGCACCGAAAGGTTCC (((..(((....))))))
Tm [1]: 30.2 °C
folding enthalpy [2]: -11.3 kcal/mol

GGAGCAGCGAAAGCTTCC (((..(((....))))))
Tm [1]: 30.8 °C
folding enthalpy [2]: -13.8 kcal/mol

GGAGCCCGAAAGGGTCC (((.(((....))))))
Tm [1]: 59.9 °C
folding enthalpy [2]: -18.9 kcal/mol

GGAGCCCGAAAGGGTTCC (((.(((....))).)))
Tm [1]: 68.4 °C
folding enthalpy [2]: -25.7 kcal/mol

GGAGCCGAAAGGCCCTCC ((((((....)))..)))
Tm [1]: 64.6 °C
folding enthalpy [2]: -12.8 kcal/mol

GGAGCCGAAAGGCCGTCC ((((((....)))..)))
Tm [1]: 36.3 °C
folding enthalpy [2]: -9.47 kcal/mol

GGAGCCGAAAGGCCTCC ((((((....))).)))
Tm [1]: 54.5 °C
folding enthalpy [2]: -24.4 kcal/mol

GGAGCCGGAAACGACCCC ((.(.((....)).).))
Tm [1]: 29.4 °C
folding enthalpy [2]: -15.5 kcal/mol

GGAGCGACGAAAGTCTCC (((..(((....))))))
Tm [1]: 36.6 °C
folding enthalpy [2]: -13.9 kcal/mol

GGAGCGCGAAAGCGTTCC (((.(((....))).)))
Tm [1]: 67.6 °C
folding enthalpy [2]: -35 kcal/mol

GGAGGACGAAAGTCATCC (((.(((....))).)))
Tm [1]: 61.4 °C
folding enthalpy [2]: -33.3 kcal/mol

GGAGGAGGAAACTCCCCC ((.((((....)))).))
Tm [1]: 41.8 °C
folding enthalpy [2]: -17.6 kcal/mol

GGAGGCACGAAAGTGTCC (((..(((....))))))
Tm [1]: 41 °C
folding enthalpy [2]: -12.6 kcal/mol

GGAGGCGAAAGCCAGTCC ((((((....)))..)))
Tm [1]: 34.1 °C
folding enthalpy [2]: -10.6 kcal/mol

GGAGGCGAAAGCCCTTCC ((((((....)))..)))
Tm [1]: 53.1 °C
folding enthalpy [2]: -15.2 kcal/mol

GGAGGCGAAAGCCGGTCC ((((((....)))..)))
Tm [1]: 43.3 °C
folding enthalpy [2]: -9.6 kcal/mol

GGAGGCGGAAACACCCCC ((.((.(....).)).))
Tm [1]: 26.6 °C
folding enthalpy [2]: -12.8 kcal/mol

GGAGGGAAACCTCC (((((....)))))
Tm [1]: 54.7 °C
folding enthalpy [2]: -26.3 kcal/mol

GGAGGGCGAAAGCCTTCC (((.(((....))).)))
Tm [1]: 61.9 °C
folding enthalpy [2]: -24.9 kcal/mol

GGAGGTCGAAAGACATCC (((.(((....))).)))
Tm [1]: 57.5 °C
folding enthalpy [2]: -38.7 kcal/mol

GGAGGTCGAAAGACTTCC (((.(((....))).)))
Tm [1]: 53.5 °C
folding enthalpy [2]: -37.5 kcal/mol

GGAGTACGAAAGTATCC (((.(((....))))))
Tm [1]: 38.5 °C
folding enthalpy [2]: -22.7 kcal/mol

GGAGTACGAAAGTATTCC (((.(((....))).)))
Tm [1]: 49.2 °C
folding enthalpy [2]: -33.1 kcal/mol

GGAGTAGAAATACTCC ((((((....))))))
Tm [1]: 52 °C
folding enthalpy [2]: -32.6 kcal/mol

GGAGTAGGAAACTACTCC (((((((....)))))))
Tm [1]: 59 °C
folding enthalpy [2]: -46.4 kcal/mol

GGAGTCCGAAAGGATCC (((.(((....))))))
Tm [1]: 47.8 °C
folding enthalpy [2]: -21.6 kcal/mol

GGAGTCCGAAAGGATTCC (((.(((....))).)))
Tm [1]: 55.7 °C
folding enthalpy [2]: -47.8 kcal/mol

GGAGTCGAAAGACATCC ((((((....))).)))
Tm [1]: 42.8 °C
folding enthalpy [2]: -18.2 kcal/mol

GGAGTCGAAAGACGATCC ((((((....)))..)))
Tm [1]: 46 °C
folding enthalpy [2]: -12.3 kcal/mol

GGAGTCGAAAGACGGTCC ((((((....)))..)))
Tm [1]: 39.2 °C
folding enthalpy [2]: -14.1 kcal/mol

GGAGTCGGAAACGACCCC ((.((((....)))).))
Tm [1]: 54.4 °C
folding enthalpy [2]: -15.2 kcal/mol

GGAGTGCGAAAGCAATCC (((.(((....))).)))
Tm [1]: 60.1 °C
folding enthalpy [2]: -35.7 kcal/mol

GGAGTGTCGAAAGACTCC (((..(((....))))))
Tm [1]: 39.2 °C
folding enthalpy [2]: -17.2 kcal/mol

GGAGTTCGAAAGAATCC (((.(((....))))))
Tm [1]: 33.5 °C
folding enthalpy [2]: -17.5 kcal/mol

GGAGTTGGAAACAGCTCC ((((.((....)).))))
Tm [1]: 50.2 °C
folding enthalpy [2]: -43.9 kcal/mol

GGATAACCGAAAGGTTCC (((..(((....))))))
Tm [1]: 32.4 °C
folding enthalpy [2]: -14.1 kcal/mol

GGATAACGAAAGTTTCC (((.(((....))))))
Tm [1]: 40.1 °C
folding enthalpy [2]: -20.4 kcal/mol

GGATAAGGAAACCTATCC (((((.(....).)))))
Tm [1]: 33.5 °C
folding enthalpy [2]: -30.3 kcal/mol

GGATAAGGAAACTTGTCC (((.(((....))).)))
Tm [1]: 39.2 °C
folding enthalpy [2]: -29.6 kcal/mol

GGATACCGAAAGGTGTCC (((.(((....))).)))
Tm [1]: 58.8 °C
folding enthalpy [2]: -44 kcal/mol

GGATACGAAAGTAACTCC ((((((....)))..)))
Tm [1]: 30.6 °C
folding enthalpy [2]: -16 kcal/mol

GGATACGAAAGTACCTCC ((((((....)))..)))
Tm [1]: 40.1 °C
folding enthalpy [2]: -20 kcal/mol

GGATACGAAAGTATCTCC ((((((....)))..)))
Tm [1]: 46.2 °C
folding enthalpy [2]: -13.3 kcal/mol

GGATACGGAAACGTGTCC (((.(((....))).)))
Tm [1]: 52.7 °C
folding enthalpy [2]: -46.1 kcal/mol

GGATCAGGAAACTGGTCC (((.(((....))).)))
Tm [1]: 51.3 °C
folding enthalpy [2]: -39.2 kcal/mol
